These results are taken from paper PMC11964553 (Materials Today Bio, 2025).

For series [1] the following is noted: cited from earlier work.
The nature of series [2]: Plasma pharmacokinetics in orthotopic 4T1 tumor-bearing mice. The format is in vivo, BALB/c mice.
Series [3] in a line: Tissue quantification of Om and As in tumor. The format is in vivo, BALB/c mice. In outline: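 Orthotopic 4T1-luc tumor-bearing female BALB/c mice were dosed i.v. with free drug combination or co-loaded liposome. Tumor and organs were collected at 1, 2, 4, 6, 8, 10, 12 and 24 h, weighed, and homogenized in cold methanol at 4 °C, then spun at 12,000 rpm for 10 min at 4 °C. The pellet was re-extracted with cold chloroform and the supernatants pooled. Parameters came from a non-compartmental model; n = 6.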

Turning to `CC(C)(O)[C@@H]1CC[C@](C)([C@H]2[C@@H](O)C[C@@]3(C)[C@@H]4C[C@H](O[C@@H]5O[C@H](CO)[C@@H](O)[C@H](O)[C@H]5O)[C@H]5C(C)(C)[C@@H](O[C@@H]6OC[C@@H](O)[C@H](O)[C@H]6O)CC[C@@]56C[C@@]46CC[C@]23C)O1` [Free As, Astragaloside IV], in series [1], the Solubility result is recorded as “poor solubility”. Moreover, the “Cmax of As in plasma” value in series [2] (i.v. 2.0 mg/kg Om and 1.5 mg/kg As, 4T1 tumor-bearing mice, n = 6) came to 52.22 ± 9.04 ng/mL. In series [2] (i.v., n = 6), the “MRT of As in plasma” value turned out to be 1.73 ± 0.50 h, the “Tmax of As in plasma” value is given as 0.17 ± 0.01 h and the “t1/2 of As in plasma” value is 1.73 ± 1.03 h. In addition, in series [2] (time 0–24 h, i.v., n = 6), the “AUC of As in plasma” value is 38.77 ± 12.39 ng·h/mL. In series [3] (i.v., n = 6), the “Cmax of As in tumor” value came out at 0.64 ± 0.26 ng/mL and the “MRT of As in tumor” value turned out to be 5.36 ± 2.05 h. In addition, the “AUC of As in tumor” value in series [3] (time 0–24 h, i.v., n = 6) turned out to be 6.04 ± 2.43 ng·h/mL.
On to `O=C1CCC[C@@H]2[C@H]3CCC[N+]4([O-])CCC[C@@H](CN12)[C@@H]34` (stereo partly drawn) [Free Om, oxymatrine], for which, in series [1], the “log partition coefficient (log P)” value was “low”. Further, in series [2] (BALB/c, mouse, iv, 2 mg/kg), the AUC amounted to 1.01 ± 0.25 ng·h/mL, the Cmax was determined as 1.75 ± 0.31 ng/mL, the mean residence time (MRT) turned out to be 2.12 ± 1.19 h and the Tmax was determined as 0.17 ± 0.01 h. Further, the half-life in series [2] (BALB/c, mouse, iv, 2 mg/kg) was 5.66 ± 2.12 h. In series [3] (BALB/c, mouse, iv, 2 mg/kg), this compound had an AUC of 6.09 ± 3.96 ng·h/mL, a Cmax of 0.92 ± 0.43 ng/mL and an MRT of 6.95 ± 2.83 h.

As usually defined, the AUC is concentration integrated over time. Lower therefore signals low exposure. One may read the Cmax as the highest concentration seen after dosing. As usually defined, the MRT is a mean duration of stay, worked out from the concentration-time curve. What is called Tmax is the time at which the peak concentration occurs. As a reminder, the half-life is the time in which the quantity being followed falls by half. The low end stands for fast loss, the high end for slow loss.
